LMPTP inh: LMPTP (human) inhibition | recombinant LMPTP-A, OMFP fluorogenic substrate, fluorescence intensity | 360,000 compounds, 0.22% hits | AID 651560 | inhibition, % at 20 µM | P24666;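 active = compounds that cut the enzyme signal by at least half of the control window in the single-dose screen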;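 also: plate controls were DMSO wells with enzyme plus substrate for no effect and substrate without enzyme for full effect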
Target sequence (P24666 whole entry, looked up): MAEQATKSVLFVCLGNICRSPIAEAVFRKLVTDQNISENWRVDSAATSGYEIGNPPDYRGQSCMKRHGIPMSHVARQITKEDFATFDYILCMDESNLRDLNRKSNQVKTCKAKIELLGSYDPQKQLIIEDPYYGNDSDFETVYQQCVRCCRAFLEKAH
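Test system – LMPTP-A phosphatase enzyme · Quantity – 0.625 nM LMPTP-A final · Reagent – OMFP substrate, 400 µM final · Dosing – one test concentration per compound, 20 µM, with 3% DMSO overall · Timing – 50 min enzyme reaction at room temperature, protected from light · Detection – fluorescence intensity · Controls – substrate-only low control, DMSO enzyme-plus-substrate high control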
DNMT1 inh: DNMT1 (human) enzyme inhibition. DNMT1 molecular beacon, Hinp1I cleavage, fluorescence. 360,000 compounds, 0.83% hits. inhibition (reported as % activation of signal), % at 10 µM. P26358; in the data active = inhibition above about 50%
STEP inh: blocks human striatal-enriched tyrosine phosphatase; P54829; recombinant STEP, OMFP fluorogenic substrate, fluorescence; inhibition, % at 20 µM; 360,000 compounds, 0.25% hits; AID 588621;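 active = inhibition at 20 µM, scaled per plate between control wells, above about 37%, limit read from the data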;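 also: 0% = DMSO with enzyme and substrate and 100% = substrate only without enzyme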
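material = STEP tyrosine phosphatase | reagent = fluorogenic phosphatase substrate OMFP at 25 µM final | doses = single compound dose of 20 µM, 1% DMSO final | schedule = 20 min reaction, room temperature, in the dark | measured by = fluorescence, 480/540 nm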
Scp-1 inhibitor: Scp-1 (human) phosphatase inhibition | Q9GZU7 | Recombinant Scp1, phosphopeptide, malachite green phosphate absorbance | inhibition, % at 20 µM | 340,000 compounds, 0.88% hits | AID 493091;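 active = inhibition above about 50% at 20 µM, limit read from the data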;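 also: plate controls were DMSO wells with enzyme for no effect and wells lacking enzyme for full effect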
Target sequence (Q9GZU7 76-261 limits assumed): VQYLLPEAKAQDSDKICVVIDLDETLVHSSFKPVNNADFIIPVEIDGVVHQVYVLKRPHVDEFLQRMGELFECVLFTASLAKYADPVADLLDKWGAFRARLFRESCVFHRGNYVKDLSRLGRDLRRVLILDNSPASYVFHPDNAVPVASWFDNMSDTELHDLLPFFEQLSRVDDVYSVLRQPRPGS
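Material – SCP-1 phosphatase catalytic domain, residues 76-261 · Buffer or medium – Acidic Tris acetate buffer with magnesium and detergent · Also added – Phospho 17-mer peptide substrate · Compound – single 20 µM dose, 1% DMSO · Times – 45 min room-temperature reaction, 5 min colour, 30 min stabiliser · Technique – Phosphate-binding colour reagent, absorbance read at 630 nm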
SUMO1-SIM PPI: modulators of human SUMO1-mediated protein-protein interactions; SUMO1 binding to a labelled peptide, TR-FRET, 1 h; inhibition, % at 20 µM; 360,000 compounds, 0.33% hits; AID 602429; in the data active = inhibition above about 37%
Target sequence (P63165 whole entry, looked up): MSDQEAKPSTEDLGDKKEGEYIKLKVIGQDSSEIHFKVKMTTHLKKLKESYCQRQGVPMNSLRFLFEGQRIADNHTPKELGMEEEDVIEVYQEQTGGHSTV
Scp1 confirm: confirmation of human Scp-1 phosphatase inhibitors. recombinant SCP-1 catalytic domain, phosphate release, malachite green absorbance. 2,500 compounds, 61% hits. shares compounds with Scp-1 inhibitor. inhibition, % at 20 µM. AID 540281;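 also: plate controls were DMSO with enzyme for no effect and buffer wells lacking enzyme for full effect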
Scp-1 MG ctr: colorimetric interference in Scp-1 counter-screen | Colorimetric interference counterscreen, malachite green absorbance 630 nm | shares compounds with Scp-1 inhibitor | 2,500 tested, under 10 active | apparent inhibition (interference), % at 20 µM;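 also: compounds added after enzyme reaction finished so only phosphate colour detection is probed; plate controls were DMSO wells with completed Scp-1 reaction for no effect and substrate wells lacking enzyme for full effect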
Scp-1 Tm shift: Scp-1 (human) binding by thermal shift; Recombinant SCP1, Sypro Orange thermal shift Tm; 1,500 compounds, 25% hits; thermal shift relative to vanadate control, % at 40 µM; shares compounds with Scp-1 inhibitor;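 active = substances whose mean melting-temperature shift, as a percentage of the reference inhibitor's shift, reaches about 5.3%, limit read from the data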;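 also: 0% = Tm of DMSO wells and 100% = Tm with sodium orthovanadate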
An asterisk follows results filed as active. The list is not random: actives were taken first. Their share in the collection is about 1.8%.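 The calls were made as follows, unless noted: active = inhibition of at least 30% at 20 µM; inactive = the rest.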

Cc1noc(C)c1S(=O)(=O)Nc1ccc2c(c1)C(=O)N([C@H](C)CO)C[C@H](C)[C@@H](CN(C)C(=O)NC1CCCCC1)O2 was read as LMPTP inh -1, DNMT1 inh 9, STEP inh -2, Scp-1 inhibitor 56*, SUMO1-SIM PPI 7, Scp1 confirm 21 and Scp-1 MG ctr -6.
Screening O=C(CN1C(=O)c2ccccc2C1=O)NN1C(=O)c2ccccc2C1=O returned LMPTP inh 4, DNMT1 inh 6, STEP inh 1, Scp-1 inhibitor 56*, SUMO1-SIM PPI 0, Scp1 confirm -16 and Scp-1 MG ctr -13.
Screening Cc1ccc(-n2nnnc2SCC(=O)Nc2ccc3c(c2)OCCO3)cc1C returned LMPTP inh 0, DNMT1 inh 1, STEP inh -9, Scp-1 inhibitor 0 and SUMO1-SIM PPI -1.
COc1ccc(OCCN2CCC(C(=O)NC(c3ccsc3)c3ccccc3C)CC2)cc1 (configuration not stated) was read as LMPTP inh -1, DNMT1 inh -7, STEP inh -1 and SUMO1-SIM PPI -5.
For O=S(=O)(Nc1ccc2c(c1)OCCO2)c1c(F)cccc1F the results were LMPTP inh -1, DNMT1 inh -3, STEP inh -2, Scp-1 inhibitor -6 and SUMO1-SIM PPI 0.
`CCOC(=O)C1=C(C)NC(=O)NC1c1ccc(Br)o1` (configuration not stated) gave LMPTP inh -2, DNMT1 inh 17, STEP inh -3, Scp-1 inhibitor 52*, SUMO1-SIM PPI -1, Scp1 confirm -8 and Scp-1 MG ctr -13.
`O=C(CSc1nc(-c2ccc(F)cc2)nc2ccc(F)cc12)Nc1cccc(C(=O)O)c1` gave LMPTP inh 45, DNMT1 inh -1, STEP inh 24, Scp-1 inhibitor 72*, SUMO1-SIM PPI -5, Scp1 confirm 75*, Scp-1 MG ctr -11 and Scp-1 Tm shift 2.
`CSc1ccccc1NC(=O)CSCc1ccccc1Br` gave LMPTP inh 3, DNMT1 inh -7, STEP inh 2, Scp-1 inhibitor -4 and SUMO1-SIM PPI 3.
For COc1ccc(S(=O)(=O)N(C)C[C@H]2Oc3ccc(NC(=O)c4ccncc4)cc3C(=O)N([C@H](C)CO)C[C@@H]2C)cc1 the results were LMPTP inh 1, DNMT1 inh 5, STEP inh 1, Scp-1 inhibitor 74*, SUMO1-SIM PPI 2, Scp1 confirm 3 and Scp-1 MG ctr -13.
For Cc1nn(CC(=O)NCc2cccs2)c(=O)c2nn(-c3ccccc3)c(C)c12 the results were LMPTP inh -2, DNMT1 inh -3, STEP inh -2, Scp-1 inhibitor 51*, SUMO1-SIM PPI -2, Scp1 confirm -18 and Scp-1 MG ctr -18.
O=C(NCC1CCCO1)c1ccc([N+](=O)[O-])o1 (configuration not stated) was read as LMPTP inh -1, DNMT1 inh 0, STEP inh 0, Scp-1 inhibitor 63*, SUMO1-SIM PPI -42, Scp1 confirm -26 and Scp-1 MG ctr -18.
NS(=O)(=O)c1ccc(N/N=C/c2ccccc2C(=O)O)c([N+](=O)[O-])c1 was read as LMPTP inh 2, DNMT1 inh 2, STEP inh -2, Scp-1 inhibitor -2 and SUMO1-SIM PPI -29.
COc1ccc(OC)c(S(=O)(=O)N2CCC(C(=O)NCC3CCCO3)CC2)c1 (configuration not stated) was read as LMPTP inh -2, DNMT1 inh 3, STEP inh -2, Scp-1 inhibitor 92*, SUMO1-SIM PPI 11, Scp1 confirm -12 and Scp-1 MG ctr -9.
Screening COC(=O)C1=C(C)N(c2ccc(C)c(C)c2)/C(=C/c2ccco2)C1=O returned LMPTP inh 3, DNMT1 inh 28, STEP inh 2, Scp-1 inhibitor 59*, SUMO1-SIM PPI -14, Scp1 confirm 20 and Scp-1 MG ctr -9.
For Cc1ccc(NC(=O)CS(=O)CC(=O)Nc2ccc(N3CCOCC3)cc2)cc1Cl (configuration not stated) the results were LMPTP inh 2, DNMT1 inh -3, STEP inh 22, Scp-1 inhibitor 97*, SUMO1-SIM PPI 1, Scp1 confirm 70*, Scp-1 MG ctr -20 and Scp-1 Tm shift 2.
`CN(Cc1cnc2nc(N)nc(N)c2n1)c1ccc(C(=O)NC(CCC(=O)O)C(=O)O)cc1C(F)(F)F` (configuration not stated) gave LMPTP inh 25, DNMT1 inh 9, STEP inh 4, Scp-1 inhibitor 50*, SUMO1-SIM PPI 12, Scp1 confirm 3 and Scp-1 MG ctr -8.
Screening C[C@H]1CN([C@@H](C)CO)C(=O)CCCn2nncc2CO[C@@H]1CN(C)C(=O)c1ccc2ccn(C)c2c1 returned LMPTP inh -2, DNMT1 inh 6, STEP inh 1 and SUMO1-SIM PPI 2.
`Cc1cc(C)cc(OCC(=O)OC(C)C(=O)Nc2c(C)n(C)n(-c3ccccc3)c2=O)c1` (configuration not stated) gave LMPTP inh -1, DNMT1 inh 0, STEP inh -2, Scp-1 inhibitor -3 and SUMO1-SIM PPI 1.
CC1=NN(c2ccccc2)C(=O)C1C=Nc1ccccc1O (configuration not stated) was read as LMPTP inh 3, DNMT1 inh 0, STEP inh 3, Scp-1 inhibitor -15 and SUMO1-SIM PPI -16.
CN(C(=S)NC(=O)c1ccc(F)cc1)C1CCCCC1 was read as LMPTP inh 0, DNMT1 inh 2, STEP inh 3, Scp-1 inhibitor 10 and SUMO1-SIM PPI 9.
Screening O=S(=O)(NC1C2CC3CC(C2)CC1C3)c1ccccc1 (configuration not stated) returned LMPTP inh 0, DNMT1 inh -1, STEP inh -5, Scp-1 inhibitor -8 and SUMO1-SIM PPI -2.
Cc1cccc(C)c1NC(=O)CNC(=O)c1cn(-c2ccccc2)nc1-c1ccccc1 was read as LMPTP inh 0, DNMT1 inh -1, STEP inh -1, Scp-1 inhibitor -5 and SUMO1-SIM PPI 0.
`COCCCN1C(=O)C(CC(=O)NCCN2CCOCC2)CC(C(=O)N2CCOCC2)=C1C` (configuration not stated) gave LMPTP inh -2 and SUMO1-SIM PPI 3.
Screening O=C(NCCc1ccccc1)C1CC(=O)N(CCc2ccccc2)C1 (configuration not stated) returned LMPTP inh -2, DNMT1 inh -1, STEP inh 2, Scp-1 inhibitor -1, SUMO1-SIM PPI 1, Scp1 confirm -2 and Scp-1 MG ctr -4.
CCOC(=O)C1(Cc2ccccc2C)CCCN(C(=O)c2ccc(C(C)=O)s2)C1 (configuration not stated) was read as LMPTP inh -2, DNMT1 inh 2, STEP inh 2 and SUMO1-SIM PPI -5.

Screening results: PubChem BioAssay, Sanford-Burnham Center for Chemical Genomics
